In brackets after ≈: the same amount, converted by molar mass. Activity calls are given as the source filed them. The calls are words filed in the database; no cut-off is given here.
Key:
[1] = system: Human immunodeficiency virus 1; assay: Antiviral activity against HIV1 3B infected in human MT4 cells […] with HTLV1 assessed as reduction in virus induced cytopathicity measured 5 days post infection by MTT assay; type: functional, organism-based; conditions: Human immunodeficiency virus 1, 3B, MT4, 120 h
How it was run: (§1)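 MT-4 cells (HTLV-1-carrying human T cells; RPMI-1640, 10% FBS, 2 mM L-glutamine) infected with cell-free HIV-1 IIIB or HIV-2 ROD at 100 TCID50/mL for 1.5 h at 37 °C, then plated at 1.0×10^5 cells/mL with serial compound dilutions (DMSO stock, at most 0.5% DMSO final) in triplicate. Cultured 5 days at 37 °C. Virus-induced cytopathicity read by MTT. IC50 is the concentration giving 50% protection.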

[2] = system: Coxsackievirus B1; assay: Antiviral activity against Coxsackie virus B1 up to 100 ug/mL; type: functional, organism-based
[3] = system: Coxsackievirus B3; assay: Antiviral activity against Coxsackie virus B3 up to 100 ug/mL; type: functional, organism-based
[4] = system: MT4; assay: Toxicity against human MT4 cells by MTT assay; type: cell-based
How it was run: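 Uninfected MT-4 cells (HTLV-1-carrying T4+ line) at 1.0×10^5 cells/mL in RPMI-1640/10% FBS, gentamycin, 2 mM L-glutamine, run in triplicate alongside infected cultures for 5 days at 37 °C, 5% CO2. Compounds were diluted from DMSO, final DMSO ≤0.5%. Read by MTT (1.5 h), formazan dissolved in acidic 2-propanol, A540/690. CC50 is the concentration reducing viability by 50%.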

[5] = system: Poliovirus 3; assay: Antiviral activity against Human poliovirus 3 up to 100 ug/mL; type: functional, organism-based
[6] = system: Human immunodeficiency virus 2; assay: Antiviral activity against HIV2 ROD infected in human MT4 cells assessed as reduction in virus induced cytopathicity measured 5 days post infection by MTT assay; type: functional, organism-based; conditions: Human immunodeficiency virus 2, ISOLATE ROD, MT4, 120 h; how it was run: as §1
[7] = Selectivity index, ratio of CC50 for human MT4 cells to IC50 for HIV2 ROD; type: functional
How it was run: (§2)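 Uninfected MT-4 cells (1.0×10^5 cells/mL) were cultured for 5 days at 37 °C with compound in parallel with the infected cultures. Viability was read by MTT (1.5 h with MTT, formazan dissolved in acidic 2-propanol, absorbance at 540/690 nm). CC50 is the concentration reducing viability of uninfected cells by 50%. Index = CC50/IC50 against the HIV-1 IIIB or HIV-2 ROD MT-4 assay.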

[8] = Selectivity index, ratio of CC50 for human MT4 cells to IC50 for HIV1 3B; type: functional; how it was run: as §2
[9] = system: Influenza B virus; assay: Antiviral activity against influenza B virus Panama up to 100 ug/mL; type: functional, organism-based
[10] = system: Feline infectious peritonitis virus; assay: Antiviral activity against Feline infectious peritonitis virus WSU up to 100 ug/mL; type: functional
[11] = system: Influenza A virus; assay: Antiviral activity against influenza A virus H1N1 Taiwan up to 100 ug/mL; type: functional, organism-based
[12] = system: Influenza A virus; assay: Antiviral activity against Influenza A virus H3N2 Johannesburg up to 100 ug/mL; type: functional, organism-based
[13] = system: Feline coronavirus; assay: Antiviral activity against Feline coronavirus WSU up to 100 ug/mL; type: functional, organism-based
[14] = system: Human alphaherpesvirus 2; assay: Antiviral activity against HSV2; type: functional, organism-based

Structure (SMILES) | IC50 [1] | inhibition [2] | inhibition [3] | CC50 [4] | inhibition [5] | IC50 [6] | Ratio CC50/IC50 [7] | Ratio CC50/IC50 [8] | inhibition [9] | inhibition [10] | inhibition [11] | inhibition [12] | inhibition [13] | IC50 [14]
Nc1nc(O)c2ncn([C@@H]3C=C[C@@]4(CO)C[C@@H]34)c2n1 | > 100 µg/mL | inactive | inactive | > 100 µg/mL | inactive | > 100 µg/mL | – | – | – | – | – | – | – | –
O=c1ccn([C@@H]2C=C[C@@]3(CO)C[C@@H]23)c(=O)[nH]1 | > 100 µg/mL | inactive | inactive | – | inactive | – | – | – | – | – | – | – | – | –
Nc1ccn([C@H]2CC[C@@H](CO)O2)c(=O)n1 [ZALCITABINE] | 0.043 µg/mL (≈ 0.204 µM) | – | – | 10.66 µg/mL (≈ 50.5 µM) | – | 0.04 µg/mL (≈ 0.189 µM) | 266.7 | 248.73 | – | – | – | – | – | –
Nc1ccn([C@@H]2C=C[C@@]3(CO)C[C@@H]23)c(=O)n1 | > 100 µg/mL | inactive | inactive | > 100 µg/mL | inactive | > 100 µg/mL | – | – | – | – | – | – | – | –
O=c1nc(O)ccn1[C@H]1C=C[C@]2(CO)C[C@H]12 | > 100 µg/mL | inactive | inactive | > 100 µg/mL | inactive | > 100 µg/mL | – | – | – | – | – | – | – | –
Cc1cn([C@H]2C=C[C@]3(CO)C[C@H]23)c(=O)[nH]c1=O | 0.033 µg/mL (≈ 0.141 µM) | inactive | inactive | 8.558 µg/mL (≈ 36.5 µM) | inactive | 0.112 µg/mL (≈ 0.478 µM) | 76 | 263 | – | – | – | – | – | –
Nc1ncnc2c1ncn2[C@@H]1C=C[C@@]2(CO)C[C@@H]12 | > 100 µg/mL | inactive | inactive | – | inactive | > 100 µg/mL | – | – | – | – | – | – | – | –
O=c1[nH]cnc2c1ncn2[C@H]1CC[C@@H](CO)O1 [DIDANOSINE] | 2.31 µg/mL (≈ 9.78 µM) | – | – | > 100 µg/mL | – | 5.76 µg/mL (≈ 24.4 µM) | >17.38 | >43.29 | – | – | – | – | – | –
Cc1cn([C@@H]2C=C[C@@]3(CO)C[C@@H]23)c(=O)[nH]c1=O | 1.18 µg/mL (≈ 5.02 µM) | inactive | inactive | > 100 µg/mL | inactive | 2.27 µg/mL (≈ 9.69 µM) | >44.05 | >85.09 | inactive | inactive | inactive | inactive | inactive | 59.2 µg/mL (≈ 253 µM)
Nc1ncnc2c1ncn2[C@H]1C=C[C@]2(CO)C[C@H]12 | 40.5 µg/mL (≈ 166 µM) | inactive | inactive | > 100 µg/mL | inactive | – | – | >2.47 | – | – | – | – | – | –
Nc1ccn([C@H]2C=C[C@]3(CO)C[C@H]23)c(=O)n1 | > 61.8 µg/mL | inactive | inactive | 61.8 µg/mL (≈ 282 µM) | inactive | > 61.8 µg/mL | <1 | <1 | – | – | – | – | – | –
